Experimental data reported in the EternaBench riboswitch data.

Tested on: MS2 coat protein
Test: apparent Kd, MS2 coat protein; higher = weaker binding; RNA-MaP array; FMN 200 µM where present
Summary of the method: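 Designs on Illumina sequencing-chip clusters, transcribed by stalled E. coli RNA polymerase, were exposed to SNAP-549-labelled MS2 coat protein in doubling steps from 0.7 or 1.5 nM up to 3 µM, without and then with constant ligand. The buffer held 100 mM Tris-HCl pH 7.5, 80 mM KCl, 4 mM MgCl2, BSA, DTT, yeast tRNA and Tween-20. Apparent Kd values are medians of filtered per-cluster binding-curve fits to green signal normalised to red-channel RNA signal and control-cluster median Fmax.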

[1] = designed as: ON switch for flavin mononucleotide, no ligand
[2] = ligand present: flavin mononucleotide, designed as: ON switch for flavin mononucleotide
[3] = designed as: OFF switch for flavin mononucleotide, no ligand
[4] = ligand present: flavin mononucleotide, designed as: OFF switch for flavin mononucleotide

Sequence	apparent Kd [1]	apparent Kd [2]	apparent Kd [3]	apparent Kd [4]
GUUUUUUUUAGUUCAUACUAUAUGAUAGAAGGUGAAAUAUAGACAUGAGGAUCACCCAUGUAAUUCAAGGAUAUGUAGUUACUC	35.1 nM	24.3 nM	–	–
AUAGUGCCGGAGAAGGACGUACCACAUGUUGAUCACCGAUAUAAGGAACGUAGGAUAUUCGACAUGAGGAUCACCCAUGUGGAU	101 nM	64.7 nM	–	–
GUAAGAAAUACAGGAUAUGUUAGUUUUAAGUGUAUUGGUUAUUACUUAAUUACAGAAGGGUAUUACAUGAGGAUCACCCAUGUA	14.8 nM	9.06 nM	–	–
AUGGUUCACUCAGGAUAUGUAUCACCUCGUUACCAACAUGAGGAUCACCCAUGUCCGUGGCUCGGACAGAAGGGAGAAGAACCG	581 nM	232 nM	–	–
UAUAUAUAGUAAGGAUAUGUAAUCAUUUUAUAAACAGAAGGUACUGACAUGAGGAUCACCCAUGUUUUAGUGUGGGCAUGUAGA	–	–	86.4 nM	141 nM
CGAUUACGAGGAUAUUAUGGCCUCGACAUGAGGAUCACCCAUGUACAAACAUGAAUACCUUGAGAAGGCGUAGAGC	–	–	67.7 nM	67.3 nM
AAAAAACAUGAGGAUCACCCAUGUGAGGAUAUUAAAAAUAAGAAGGCAUAAAAAAAAAUAAGAAGGCACAUGAA	–	–	31.7 nM	44.8 nM
CGCAAGUCAGGAUAUUCGACUGGUAAAUCUGUGGAUCAGUAGGAGAAGGGACAUGAGGAUCACCCAUGUUUGUA	–	–	29.5 nM	35.9 nM
GUAGCAUAAUUAGGAUAUUCAGCGAAUAGAUUGACAUGAGGAUCACCCAUGUGGCGAAAGCCUAGGGAGAAGGGAUAAUGCUAC	254 nM	120 nM	–	–
GUAUCUUAUGAGAAGGCGAUCAUGAAACAUGAUCGAGGAUAUCAUGAAAACAUGAGGAUCACCCAUGUAUGGGUAUUAUGGUAC	63.5 nM	43.7 nM	–	–
UUUUAGCAGUCAGGAUAUGCAACGCACAACGACGCAGAAGGGACAUGAGGAUCACCCAUGUUAUGGUUCUGGUACUAUGACGUU	–	–	18.1 nM	24.6 nM
CACUUGGCAGGAUAUGCAAUUUUAGACAUGAGGAUCACCCAUGUGAUCAUUCCAUAUUAUGCAGAAGGGCCUAAAC	–	–	199 nM	747 nM
CUAUGAACGAUAGGAUAUACUGAGGUUGAGUGGGUAGAAGGAUCGAUAGUGGAGAAGACAUGAGGAUCACCCAUGUUAUGGAUU	552 nM	170 nM	–	–
AAGUUUUUACAAGGAUAUCAAUUUUUUCUAAAUUCAACAUGAGGAUCACCCAUGUAACAAUGGAGUGAGAAGGUGUUUUGGCAA	176 nM	205 nM	–	–
AAAAUAAGAACAGGAUAUGUGGGUUCGAAGAGUAAAGCUCUCCACAUGAGGAUCACCCAUGUGCCACAGAAGGGUUCGGGUGAU	58 nM	11.8 nM	–	–
AGCUACGUUUCGUAGCAGUGUCAUCGAGAAGGCCCUGACAUGAGGAUCACCCAUGUUGUUACAUGGGAGGAUAUCGAUGAUACC	13.3 nM	5.32 nM	–	–
GUCACGAAUGUAGGAUAUCGAGUGGAUAACACUCGAGAAGGACAUGAGGAUCACCCAUGUAAAAUGAAAGAUAAUAAACGUGAC	–	–	17.6 nM	50.5 nM
CCACCCUGAGGAUAUCCACCCUCAUACAUGAGGAUCACCCAUGUUAAUGCCUGAGUUCCCGGAGAAGGCAGAUUCC	–	–	86.5 nM	63.8 nM
GUAGAGUCAGGAUAUACAAGAUCGAAAGAUCGAAGAUUUAUACAUGAGGAUCACCCAUGUAGAAGGGACUCUAC	–	–	14.4 nM	16.9 nM
GAUGAGAGAGGAUAUACAUGAGGAUCACCCAUGUAAUUUUCGGACAUGGAAGCCUGAUGUAGAAGGCUCGCAUG	–	–	78.5 nM	38.6 nM
GGAUGAUAGACAGGAUAUUGAUUGUAAUUAUGUCAAGAAGGGUCUUUGAUUUAAACGACCAGUUACAUGAGGAUCACCCAUGUU	30.7 nM	21 nM	–	–
GGGCCCGGAGGAUAUACAAUGGGCCCGGGAAACCGGGUUUUACAUGAGGAUCACCCAUGUAGAAGGCCGGGUUU	–	–	14.5 nM	15.4 nM
GGGUUUGGAGGAUAUACAUGAGGAUCACCCAUGUAGGGUUUGGGUAUUCCCGGGCCCUGUAGAAGGCCGGGCCC	–	–	16.6 nM	20.4 nM
GUAGCAUAAUCAGGAUAUUCAGCGAAUAGAUUGACAUGAGGAUCACCCAUGUGGCGAAAGCCUAGGGAGAAGGGAUAAUGCUAC	405 nM	42.1 nM	–	–

Sequence	apparent Kd [1]	apparent Kd [2]	apparent Kd [3]	apparent Kd [4]
AAAAUGUAAGGAUAUCGUCCCGUAAAUAUCGGGAAAAUUGUCGAGAAGGUACAUGAGGAUCACCCAUGUUCCUG	–	–	16.7 nM	18.2 nM
AAAAAAAAAGUAUAGGAUAUCCGAGUGGUAACAUGAGGAUCACCCAUGUGAAGAAAGGAAGAUGAGGAGAAGGAUACAAAAAAAAA	125 nM	48.5 nM	–	–
AUCAGCUUGUCAGGAUAUGCGUGUCAACGAAAGUAGACAAUCUUAAUAACAUGAGGAUCACCCAUGUAGAAGGGACGAGCUGAU	–	–	18.2 nM	20.3 nM
ACCGAAUGAACAUGAGGAUCACCCAUGUACAGGAAACUGAAUGAGGAUAUCCAUAGCAAAGCUAUGGAGAAGGCAUGGGUCGGU	363 nM	110 nM	–	–
AAAACGUGAGGAUAUGCACCAACCAAGGUUUUUCGGGUACGACAUGAGGAUCACCCAUGUAGAAGGCACGCAAA	–	–	26.4 nM	32 nM
AAAUGCCUGUCGAUGCUCGACAUGAGGAUCACCCAUGUAUAGCAGGAUAUGCAGACCUGACUCGUGCAGAAGGGCUAUACCUAA	–	–	12.6 nM	64.3 nM
CGCCGACAUGAGGAUCACCCAUGUCACAACUGGUCAGGAUAUGGUAUGAAAUGGCUAUUGCCAGAAGGGACCUCAG	40.9 nM	20.4 nM	–	–
UUGUUCUGAGGAUAUACAUGAGGAUCACCCAUGUGUUUCUGCUUGGUGUCUAGCGAAUGUAGAAGGCUGUUCUC	–	–	21.7 nM	22.9 nM
GCAGCAUAGUUUACUAACUGUUACAUGAGGAUCACCCAUGUUUAGGAUAUGGUCUGGAUUACAGGCCAGAAGGGAACAAGCUGC	–	–	14.6 nM	12.3 nM
AAUAACAGAGGAUAUACUAUUUUAUGUGUUUAUUGUUUUAAACAUGAGGAUCACCCAUGUAGAAGGCUGAUUGA	–	–	77.3 nM	114 nM
GCAGCGCUUGACAUGAGGAUCACCCAUGUUAGAUUGUUAAGUCAGGAUAUAGUCUAGAAACUAGACUAGAAGGGAUUUGCUGCU	7.18 nM	6.14 nM	–	–
GUUUCGGGAGGAUAUGCGUGGAUUAUUUUCGUAUGUUGUUUACAUGAGGAUCACCCAUGUAGAAGGUCUGGAGC	–	–	42.8 nM	228 nM
UGGUACUAGGGAGGAUAUCGGAAGAUACAUGAGGAUCACCCAUGUUUAAGAAUGCCGAGAGGCAACUAGAAGGCCCUAGUACCU	6.64 nM	6.13 nM	–	–
AUUGUAUGGAAAGGAUAUAGAAUAUUAUUUUAACAUGAGGAUCACCCAUGUAACCUUAUGUGUAGCUAGAAGGUUCGUUUGUUA	–	–	88.2 nM	97.8 nM
GCGGGCAGCACAGGAUAUGUGACGUACAUGAGGAUCACCCAUGUGCGAAUGGCAGAAGGGUGAGGCCUCGGUGACCGAUUUCCG	16 nM	5.59 nM	–	–
AGAUAUAUACAUGAGGAUCACCCAUGUUAAUAGGUGUUUGUCAGAAGGCAUUAUGAGAGAAUUAAUGAGGAUAUGAAGUAUCAU	37.3 nM	23 nM	–	–
GGGUACAUCGGAGGAUAUCAUAUAAAUACAUGAGGAUCACCCAUGUCGAUGGAGACAUCGGAGAUUGAGAAGGCCGAUGUACCG	8.43 nM	5.54 nM	–	–
AGCUAGUCAGGAUAUACGAAAAUGUCAGAGGCUGUGAAGGGACAUGAGGAUCACCCAUGUAGAAGGGACUAGCA	–	–	96.8 nM	136 nM
GUUAACGCAUGAGGAUAUGCUCACAUUUCAAGAGCAGAAGGUAUGUCUAUAGACAUGAGGAUCACCCAUGUAUUUAUCAUUGAA	166 nM	42.5 nM	–	–
GCAUCGCAUGUCAGGAUAUGCUGUACCUUGGUACAGCAGAAGGGACAUGAGGAUCACCCAUGUGCCUAUGAUGC	–	–	39.7 nM	353 nM
AUAAUUUUGUAGAAGGUACGUGAUUAGUCAAAGUAAGGAUAUACUGACAUGAGGAUCACCCAUGUUUUAAUAGUUAACAGUUCU	12.8 nM	7.99 nM	–	–
CAAUUCGCACAGAAGGGUGACAUGAGGAUCACCCAUGUAGCGUGGCACUCAGGAGGAGCCACGCCACAGGAUAUGUGCGGGCAC	33.4 nM	33.8 nM	–	–
CGGAUCGCAUGAGGAUAUGGUCAGCUUUGCUGACCAGAAGGCAUGUCAUAAGACAUGAGGAUCACCCAUGUAGUUAAGAUCCGA	576 nM	46.3 nM	–	–
GGUGCCAUGUAGAAGGCAGAUCUGAUUCAGAUCUGAGGAUAUACAUGAGGAUCACCCAUGUAAAGGCUCCGCACGAGAGUGCAA	–	–	14.9 nM	41.7 nM
